# A selection: hits, their analogues and other compounds. The true share with any hit is near 10%.
# PMI act: activators of human phosphomannose isomerase | purified human PMI, coupled resazurin fluorescence, 20 min; stronger effect = higher value; 1 = vehicle control, 0 substrate-free wells | activation factor at 20 µM | P34949 | 190,000 compounds, 0.005% hits;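 active = activation factor of 2 or more at 20 µM, relative to plate controls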
# Target sequence (P34949 whole entry, looked up): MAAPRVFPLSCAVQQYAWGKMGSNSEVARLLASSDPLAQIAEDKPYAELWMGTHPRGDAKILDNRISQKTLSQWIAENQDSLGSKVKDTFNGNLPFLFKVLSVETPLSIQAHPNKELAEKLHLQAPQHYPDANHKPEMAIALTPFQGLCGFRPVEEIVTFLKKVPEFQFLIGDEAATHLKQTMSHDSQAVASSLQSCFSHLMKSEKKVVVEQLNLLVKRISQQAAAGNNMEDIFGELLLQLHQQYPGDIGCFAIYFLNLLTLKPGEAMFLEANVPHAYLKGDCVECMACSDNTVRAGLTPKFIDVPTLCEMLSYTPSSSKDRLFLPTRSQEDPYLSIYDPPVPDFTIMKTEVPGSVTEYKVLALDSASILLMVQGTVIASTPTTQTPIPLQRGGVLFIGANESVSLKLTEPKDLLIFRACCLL
# WT yeast gro inh: growth inhibition of WT yeast, mitochondrial fusion screen | mitochondrial fusion phenotypic screen, WT strain | inhibition, % at 10 µM | 190,000 compounds, 2.1% hits; in the data active = inhibition above about 58%; tested in S. cerevisiae
# PMI act hi M6P: activators of human phosphomannose isomerase at near-saturating mannose 6-phosphate; coupled PMI enzyme assay, resazurin fluorescence, 20 min; stronger effect = higher value; 1 = untreated enzyme, 0 = substrate-free blank; AID 1216; 190,000 compounds, 0.34% hits; activation factor at 20 µM;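 active = activation factor of 2 or more at 20 µM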
#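 Test system: human phosphomannose isomerase with PGI, G6PDH, diaphorase coupling enzymes; amount: 15 ng/mL PMI; incubation: enzyme reaction with compound 20 min at room temperature; technique: resorufin fluorescence (Ex 544/Em 590 nm) from resazurin via diaphorase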
# Lmaj promast: inhibitors of Leishmania major promastigote growth. Leishmania major promastigotes, resazurin fluorescence viability. inhibition, % at 10 µM. 200,000 compounds, 9% hits; in the data active = inhibition above about 50%;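 note: promastigotes grown with compound for 44 hours at 28 °C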
# Diaphorase act: activates diaphorase or chemically reduces, flagging diaphorase assay artifacts. Diaphorase/resazurin coupled assay, resorufin fluorescence, 16 min; stronger effect = higher value; 1 = vehicle wells, 0 = NADH-free wells. activation factor at 20 µM. 190,000 compounds, 0.005% hits;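 active = diaphorase activity raised at least twofold by the compound at 20 µM; inactive = activation factor below 2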
#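 Material: bacterial diaphorase enzyme (C. kluyveri); amount: enzyme 0.07 U/mL final; reagent: NADH substrate 0.114 mM plus resazurin dye 0.1 mM, final; doses: single compound dose of 20 µM, 1% DMSO final; timing: 16 min enzyme reaction, ambient temperature; measured by: fluorescence of resorufin, 544 nm excitation, 590 nm emission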
# Active calls of the source: *; x = not tested or not shown.
SMILES,PMI act,WT yeast gro inh,PMI act hi M6P,Lmaj promast,Diaphorase act
CCOC(=O)C1=C(C)Nc2nc(=S)[nH]n2C1c1ccc(Cl)cc1 (centres undefined),0.9,-4,0.9,94*,0.8
O=C(NCCN1CCOCC1)C1CCN(c2ncnc3c2sc2cccc(F)c23)CC1,0.8,6,0.8,-3,0.9
Cc1ccc(S(=O)(=O)Nc2ccc(=O)n(Cc3ccc(Cl)c(Cl)c3)c2)cc1,1,20,0.9,-2,0.8
CN(c1ccccc1)c1ccc(/C=C/[N+](=O)[O-])cc1,1,81,1,100*,1
CCc1ccc(-c2cc(C(F)(F)F)n3nc(C(=O)Nc4c(C)nn(Cc5ccc(F)cc5)c4C)cc3n2)s1,0.8,19,0.8,64*,0.8
Cc1ccc(-n2cc3c(=O)n(C)c(=O)n(C)c3c2)cc1C,1.2,11,1,35,0.9
COc1ccc(CN(C)CC(=O)NC2CCCc3ccccc32)cc1OC (centres undefined),1.1,-11,1.1,9,1
CCc1nccn1S(=O)(=O)c1ccc(OC)c(C)c1C,1.2,-4,1.1,2,1.1
Cc1cc(Nc2nc3ccccc3nc2Cl)n(-c2ccccc2C)n1,1,63*,1.1,31,0.9
COc1ccc(C(=O)CSc2nnc(-c3cc4ccccc4cc3O)n2Cc2ccco2)cc1,1,24,1,69*,0.9
c1ccc(-c2nc(NCc3cccnc3)c3ccccc3n2)cc1,0.9,6,1,80*,1
O=C(CSc1nc2cc(C(F)(F)F)ccc2n1Cc1ccccc1)NC1CCS(=O)(=O)C1 (centres undefined),1,0,1,97*,0.8
Cc1cc(C(=O)NNC(=S)NC(=O)/C=C/c2ccccc2Cl)n[nH]1,1.1,-1,1.2,78*,0.6
O=C(NCN1CCN(c2ccccc2F)CC1)c1ccccc1,1.1,27,1.1,-5,1
Fc1ccc(/C=N/Nc2ncnc3nc[nH]c23)cc1F,1.1,16,1,50*,1.1
COc1ccc(CN(C(=O)Cc2c[nH]c3ccccc23)C(C(=O)NC2CCCCC2)c2ccc(C)o2)cc1 (centres undefined),0.7,39,0.8,69*,0.7
C/C(=N\Nc1ccc([N+](=O)[O-])cc1)c1ccc(N)cc1,1.7,42,2.3*,5,0.9
O=C(O)C1CCCCC1C(=O)N1CC=C(c2ccccc2)CC1 (centres undefined),1,-4,0.9,61*,0.9
C(=N\n1cnnc1)/c1cccc(OCCOc2ccccc2)c1,0.9,19,1.1,4,0.9
Cc1cccc(NC(=S)NCC23C=CC(O2)C2C(=O)N(c4ccc(Cl)cc4)C(=O)C23)c1 (centres undefined),1.2,12,1.5,53*,0.9
C/C(=C\C(=O)c1ccncc1)Nc1ccccc1O,1.1,-17,0.9,57*,1
COc1cccc(C(=O)COc2ccccc2-c2ccccc2)c1,0.9,25,1,53*,0.9
NC(=O)NC(=O)CSc1nnc(-c2ccc(Cl)cc2)n1CC1CCCO1 (centres undefined),1.1,-6,1.1,-3,1
Cc1cccc(NC(=S)N=Nc2c(O)n(CN3CCOCC3)c3ccccc23)c1C,1,69*,1,96*,1
O=C(CSc1nncn1-c1ccccc1)NC1CCCc2ccccc21 (centres undefined),1.1,-6,1.1,-1,1
SMILES,PMI act,WT yeast gro inh,PMI act hi M6P,Lmaj promast,Diaphorase act
CCN1CCN(Cc2c(O)ccc3c(=O)c(-c4ccc(OC)c(OC)c4)c(C)oc23)CC1,0.9,-4,1,100*,1.1
O=C(O)/C=C/C(=O)NCCCc1ccccc1,1,7,1,-2,1.1
CCOC(=O)C1(Cc2cccc(OC)c2)CCN(C/C=C/c2ccc(OC)cc2)CC1,0.9,26,1,37,0.9
CCOC(=O)c1cc(CC)sc1NC(=O)C1CC(=O)NN1Cc1ccccc1 (centres undefined),0.9,7,1,4,0.9
CCN(CC)c1ccc(C(=S)NC2CCCCC2)cc1,0.7,73*,0.9,4,0.9
O=C(c1cn(-c2ccccc2)nc1-c1ccc(F)cc1)N1CCCCC1,0.9,13,0.9,81*,0.8
CC(C)n1c(NCCO)nc2ccccc21,0.8,-7,0.9,6,0.9
Cc1ccc(S(=O)(=O)Cn2nnnc2C(C(C)C)N2CCN(c3nc4ccccc4s3)CC2)cc1 (centres undefined),1.1,24,1.1,99*,0.9
Cc1[nH]n(C2=NCCS2)c(=O)c1N=Nc1cccc(C(F)(F)F)c1,1.1,84*,1.2,99*,0.9
CCC(C)NS(=O)(=O)c1ccc(NC(=O)C(Sc2ccccc2)c2ccccc2)cc1 (centres undefined),0.8,10,0.9,68*,0.8
CC(C)OCCCNC(=O)CCc1nc(-c2ccccc2)no1,0.9,10,0.9,-7,0.8
CC(C)CNC(=O)c1cccc(NC(=O)COc2cccc([N+](=O)[O-])c2)c1,1,19,1,6,1.1
O=C(COC(=O)c1cc[n+]([O-])cc1)Nc1ccc([N+](=O)[O-])cc1,1,3,1,-6,0.9
CCCSc1cc(NCCOC(C)=O)c([N+](=O)[O-])c2nonc12,0.7,5,0.4,67*,0.6
O=C(c1ccccc1)c1ccc(OCC(O)CN2CCCCC2)cc1 (centres undefined),1,35,0.9,89*,0.9
CCOC(=O)c1cnc2c(-c3ccc(Cl)cc3)cnn2c1C,x,24,x,4,x
COC(=O)c1cc(C(=O)c2cc(Cl)ccc2O)coc1=N,1,23,1,-5,1
COc1ccc2cc3cc(C(=O)NCCN4CCN(Cc5ccccc5)CC4)oc3nc2c1,1.1,-8,1.1,95*,1.1
CCOC(=O)Cn1c(=O)oc2cc(S(=O)(=O)N3CCN(c4ccccn4)CC3)ccc21,1,-1,1.1,-7,0.8
Cc1[nH]c(=O)[nH]c(=O)c1S(=O)(=O)N1CCCC(C(=O)N2CCN(c3cccc(C(F)(F)F)c3)CC2)C1 (centres undefined),1,-5,1,-5,0.9
Cc1csc(NC(=O)C(NC(=O)c2ccccc2F)C(C)C)n1 (centres undefined),1.1,5,1.1,-2,1.1
O=C(N/N=C/c1ccccc1OCc1ccccc1)c1cccnc1,1,10,0.9,75*,0.9
CC(=O)/C=C1/C(=O)Nc2ccccc21,1.1,22,1,94*,0.9
COCCNc1nc2sc3c(c2c(=O)n1Cc1ccco1)CCCCC3,1.3,6,1.3,1,0.9
COc1ccccc1N1CCN(C2CCN(C(=O)COc3ccccc3)CC2)CC1,1,-6,1,-4,0.9
COCc1cc(=O)n2[nH]c(-c3ccccc3)cc2n1,0.9,6,1,2,0.9
CSc1nnc2ccc(-c3ccccn3)nn12,1.1,-3,1.1,0,1
COc1cccc(N(C(=O)CCl)C(C(=O)NCCc2ccccc2)c2cccs2)c1 (centres undefined),1.1,4,1,100*,1

# Screening results (PubChem)
